According to PMC11638873 (Molecular Therapy, 2024):
“And” between values parts separate entries of the source, which are not always exact repeats. Equal entries are not always repeated.

Columns and labels:
[1] = test system: human liver microsomes (CYP, UGT); assay: In vitro metabolism on human liver microsomes; type: in vitro ADME; conditions: for glucuronate metabolite detection after HLM incubation: with cofactors for UGT activity
Method in brief: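 Test compound (1 mM) incubated at 37 °C with pooled HLMs from 50 donors of both sexes (20 mg protein/mL). Buffer was 100 mM potassium phosphate or 100 mM Tris-HCl, pH 7.4, each with 20 mM NADPH. Reactions stopped with acetonitrile at 0, 5, 30 and 60 min; supernatant analysed by HPLC-MS. % remaining vs 0 min; mean ± SEM; one-way ANOVA vs time 0.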

[2] = test system: premature termination codons (PTCs) / natural termination codons (NTCs); conditions: cited from earlier work
[3] = cited from earlier work
[4] = test system: CFTR (G542X nonsense mutation); type: in vivo, mouse; conditions: 60 mg/kg daily oral, 15 days
Method in brief: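 G542X homozygous mice (n = 5, genotyped by allele-specific PCR) gavaged daily from P21 for 15 days; 3 WT and 3 mutant mice given water as vehicle. Lung RNA (20–25 mg tissue) for real-time RT-PCR. Lung protein (40 mg tissue, RIPA plus 1% protease inhibitors, Bradford) for western blot, normalized to tubulin and negative control. Triplicate per mouse; mean ± SEM; two-way ANOVA vs untreated mutant.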

[5] = type: in vivo, mouse; conditions: 60 mg/kg daily oral
Method in brief: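 Homozygous G542X mice were dosed orally once daily from P21 for 15 days. Controls were 3 WT and 3 mutant mice given water. Afterwards, isolated tissues from each group were stained with hematoxylin and eosin to check for tissue damage.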

[6] = Biodistribution study after single oral dose in wild-type C57BL/6 mice; type: in vivo, mouse; conditions: 60 mg/kg single oral dose

Row | SMILES | metabolic consumption after HLM incubation ([1]; after 60 min, HLM condition not specified) | glucuronate metabolite detection after HLM incubation [1] | specificity for PTCs [2] | tolerability in vivo [3] | lung CFTR mRNA expression (real-time RT-PCR) ([4]; CFTR G542X/G542X mice, vs untreated mutant) | CFTR detection in lung sections (IHC), apical membranes of pulmonary ducts ([4]; mouse M2) | tissue damage after chronic administration (H&E staining) ([5]; 15 days) | tolerability of oral treatment for 2 weeks ([5]; CFTR G542X/G542X mice) | last detection in lungs [6] | concentration in kidneys (individual mice) ([6]; 45 min, found in two mice) | concentration in pancreas ([6]; 45 min to 2 h) | average plasma concentration ([6]; 24 h) | metabolic stability in HLM compared to PTC124 ([1]; CYP, UGT and other liver microsome enzymes) | consumption after HLM incubation ([1]; after 60 min, CYP-DPBS condition) | consumption after HLM incubation ([1]; after 60 min, CYP-Tris condition) | consumption after HLM incubation ([1]; after 60 min, CYP/UGT-DPBS condition) | consumption after HLM incubation ([1]; after 60 min, CYP/UGT-Tris condition)
1 | O=C(O)c1cccc(-c2noc(-c3ccccc3F)n2)c1 [PTC124, reference compound] | 46.25% | glucuronate derivative was the primary metabolite detected |  |  |  |  |  |  |  |  |  |  |  |  |  |  | 
2 | CC(=O)Nc1noc(C)n1 [NV848, N-(5-methyl-1,2,4-oxadiazol-3-yl)acetamide] |  | no glucuronate metabolites were detected | specificity for PTCs without interfering with NTCs | good tolerability in vivo | increase in CFTR mRNA expression | intensity similar to CFTR^WT | no signs of tissue damage | well tolerated in mice and did not cause toxicity | 2 h | 145 ng/g and 794 ng/g | stable concentrations from 45 min to 2 h | 0.06 g/mL | higher metabolic stability compared to PTC124 | 14.62% | 5.27% | 5.65% | 13.04%
